Measured values reported in publication PMC3404467 (Journal of Medicinal Chemistry, 2012).

Legend:
hNPFF1R [1] = biological target: T1, hNPFF1R (Homo sapiens, UniProt Q9GZQ6); assay: IP accumulation assay, wt hNPFF1R in COS-7 cells with chimeric G-protein; assay type: cell-based; settings: for functional behaviour at NPFF1R: IP accumulation assays; for functional behaviour at NPFF1R / IP accumulation at NPFF1R: wt NPFF1R; for x-fold: wt hNPFF1R, EC50(compound)/EC50(endogenous ligand NPVF at wt); for IP accumulation at NPFF1R: at 10 μM
T1 sequence (Q9GZQ6 whole entry): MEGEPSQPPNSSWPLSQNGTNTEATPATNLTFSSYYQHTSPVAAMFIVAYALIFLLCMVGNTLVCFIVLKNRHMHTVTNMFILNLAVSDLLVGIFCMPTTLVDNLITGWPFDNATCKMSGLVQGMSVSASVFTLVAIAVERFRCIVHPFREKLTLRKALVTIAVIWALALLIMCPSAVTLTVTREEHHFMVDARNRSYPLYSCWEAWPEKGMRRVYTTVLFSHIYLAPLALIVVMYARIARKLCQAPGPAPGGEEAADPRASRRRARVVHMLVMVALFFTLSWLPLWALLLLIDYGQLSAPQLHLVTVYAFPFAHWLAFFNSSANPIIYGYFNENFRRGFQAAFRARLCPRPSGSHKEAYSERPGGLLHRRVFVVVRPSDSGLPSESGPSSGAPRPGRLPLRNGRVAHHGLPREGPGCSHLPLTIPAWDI

human NPFF2 receptor = human NPFF2 receptor (Homo sapiens, UniProt Q9Y5X5); assay: IP accumulation assay, wt hNPFF2R in COS-7 cells with chimeric G-protein; assay type: cell-based; settings: for functional behaviour at NPFF2R: IP accumulation assays, wt NPFF2R; for x-fold: wt hNPFF2R, EC50(compound)/EC50(NPFF at wt)
Chain of human NPFF2 receptor (Q9Y5X5 whole entry): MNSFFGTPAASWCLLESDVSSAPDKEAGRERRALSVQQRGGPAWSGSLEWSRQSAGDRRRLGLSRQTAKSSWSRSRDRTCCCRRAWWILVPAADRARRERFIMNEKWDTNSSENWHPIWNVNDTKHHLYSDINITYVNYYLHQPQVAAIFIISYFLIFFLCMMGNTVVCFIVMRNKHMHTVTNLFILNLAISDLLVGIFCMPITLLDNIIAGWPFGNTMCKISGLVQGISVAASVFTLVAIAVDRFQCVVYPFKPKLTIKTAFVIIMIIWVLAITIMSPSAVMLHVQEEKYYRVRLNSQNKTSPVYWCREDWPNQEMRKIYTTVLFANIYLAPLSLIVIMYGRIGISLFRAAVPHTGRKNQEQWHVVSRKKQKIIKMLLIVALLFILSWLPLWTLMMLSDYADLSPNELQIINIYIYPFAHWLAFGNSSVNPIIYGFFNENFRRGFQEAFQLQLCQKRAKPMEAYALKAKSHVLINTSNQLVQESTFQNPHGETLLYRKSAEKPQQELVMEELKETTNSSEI

hNPFF2R = settings: cited from earlier work
Y^7.35A_hNPFF2R = Y^7.35A_hNPFF2R (Homo sapiens, UniProt Q9Y5X5, Y417A); assay: IP accumulation assay, Y^7.35A mutant of hNPFF2R; assay type: cell-based; settings: Y^7.35A hNPFF2R; ratio to EC50 of NPFF at wt
Chain of Y^7.35A_hNPFF2R (Q9Y5X5 whole entry Y417A): as the sequence (Q9Y5X5 whole entry) above, with Y417A counted along it

hNPFF1R [2] = biological target: T1, hNPFF1R; settings: CHO-hNPFF1R cells, up to 10 μM; cited from earlier work
COS-7 cells = assay: Resazurin-based cell viability assay; design: species or system African Green Monkey; settings: 2 h incubation, at high compound concentrations
In short: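 COS-7 cells seeded 30,000/well, grown to subconfluency, exposed 2 h to varying concentrations in DMEM (4.5 g/L glucose, L-glutamine, 10% heat-inactivated FCS). Controls were 70% EtOH for 10 min and FCS medium. Cells were washed twice in serum-free medium, then given 10% resazurin in serum-free medium for 2 h at 37°C. Resorufin fluorescence was read at ex 550/em 595 nm. Two independent experiments, triplicates; IC50 derived.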

hNPFF1R [3] = biological target: T1, hNPFF1R; assay: Antagonism: NPVF concentration-response curves; assay type: cell-based; settings: against NPVF
[4] = rats, spinal nerve ligation; cited from earlier work
Y^5.38A hNPFF2 receptor = Y^5.38A hNPFF2 receptor (Homo sapiens, UniProt Q9Y5X5, Y321A); assay: IP accumulation assay, Y^5.38A mutant of hNPFF2R; assay type: cell-based; settings: Y^5.38A hNPFF2R; ratio to EC50 of NPFF at wt
Chain of Y^5.38A hNPFF2 receptor (Q9Y5X5 whole entry Y321A): as the sequence (Q9Y5X5 whole entry) above, with Y321A counted along it

Y^7.33A_hNPFF2R = Y^7.33A_hNPFF2R (Homo sapiens, UniProt Q9Y5X5, Y415A); assay: IP accumulation assay, Y^7.33A mutant of hNPFF2R; assay type: cell-based; settings: Y^7.33A hNPFF2R; ratio to EC50 of NPFF at wt
Chain of Y^7.33A_hNPFF2R (Q9Y5X5 whole entry Y415A): as the sequence (Q9Y5X5 whole entry) above, with Y415A counted along it

D^6.59A_hNPFF2R = D^6.59A_hNPFF2R (Homo sapiens, UniProt Q9Y5X5, D400A); assay: IP accumulation assay, D^6.59A mutant of hNPFF2R; assay type: cell-based; settings: D^6.59A hNPFF2R; ratio to EC50 of NPFF at wt
Chain of D^6.59A_hNPFF2R (Q9Y5X5 whole entry D400A): as the sequence (Q9Y5X5 whole entry) above, with D400A counted along it

SMILES	functional behaviour at NPFF1R (hNPFF1R [1])	x-fold (hNPFF1R [1]) [fold]	functional behaviour at NPFF2R (human NPFF2 receptor)	x-fold (human NPFF2 receptor) [fold]	effect on stimulation of [^35S]GTPγS binding (hNPFF2R; hNPFF2R membranes, up to 100 μM)	right-shift of concentration-effect curves of NPFF (hNPFF2R; in the presence of high concentrations of RF9)	x-fold (Y^7.35A_hNPFF2R) [fold]	activity in cAMP accumulation assay (hNPFF1R [2])	EC50 (human NPFF2 receptor) [µM]	cytotoxicity (relative cell viability) (COS-7 cells)	IP accumulation at NPFF1R (hNPFF1R [1])	Schild plot slope (hNPFF1R [3])	antinociceptive effect on mechanical allodynia [4]	x-fold (Y^5.38A hNPFF2 receptor) [fold]	x-fold (Y^7.33A_hNPFF2R) [fold]	x-fold (D^6.59A_hNPFF2R) [fold]
N=C(N)NCCC[C@H](NC(=O)C12CC3CC(CC(C3)C1)C2)C(=O)N[C@@H](Cc1ccccc1)C(N)=O [RF9, 1-Adamantanecarbonyl-RF-NH2, reference compound]	agonistic activity	41	agonistic activity	222	no effect	~ 160 fold	277	inactive	–	–	–	–	–	–	–	–
N=C(N)N/N=C/c1ccc(Cl)c(C(F)(F)F)c1 [AC-099]	partial agonists	–	full agonists	–	–	–	–	–	–	–	–	–	–	–	–	–
N=C(N)N/N=C/c1ccc(-c2ccc(Br)cc2C(F)(F)F)o1 [AC-216]	full agonist	3308	full agonists	977	–	–	738	–	1.16 ± 0.638	cytotoxic effect	–	–	–	–	–	–
N=C(N)N/N=C/c1ccc(Br)c(Br)c1 [AC-093]	partial agonists	310	full agonists	1291	–	–	–	–	–	cytotoxic effect	–	–	–	–	–	–
NC(N)=NCCC[C@@H](NC(=O)C(c1ccccc1)c1ccccc1)C(=O)NCc1ccc(O)cc1 [BIBP3226, (R)-N(2)-(diphenylacetyl)-N-[(4-hydroxyphenyl)-methyl]-argininamide, reference compound]	competitive antagonist	–	partial agonist	137	–	–	66	–	–	–	no IP accumulation	0.89 ± 0.05	–	–	–	–
N=C(N)N/N=C/C12CC3CC(CC(C3)C1)C2 [AC-970]	competitive antagonism	–	full agonists	175	–	–	177	–	–	cytotoxic effect	no IP accumulation	1.04 ± 0.19	reversing established mechanical allodynia	1440	4901	5211
